In ChEMBL document CHEMBL1212785, “In vitro potency of CXA-101, a novel cephalosporin, against Pseudomonas aeruginosa displaying various resistance phenotypes, including multidrug resistance” (2010):
Converted amounts (≈) assume the structure as drawn.

Columns and labels:
Type in all cases: functional
Pseudomonas aeruginosa [1] = test: Antimicrobial activity against imipenem resistant Pseudomonas aeruginosa isolates by broth microdilution method
How it was run: (§1)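 Nonduplicate, nonurine, drug-resistant clinical isolates collected from 40 US hospitals, October 2005 to March 2008. MICs determined by CLSI reference broth microdilution. The cephalosporin was tested alone and with tazobactam fixed at 4 μg/ml. Comparators were tested by the same method. P. aeruginosa ATCC 27853 served as quality control, with ranges of 0.25 to 1 μg/ml for both regimens.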

Pseudomonas aeruginosa [2] = test: Antimicrobial activity against drug resistant Pseudomonas aeruginosa isolates by broth microdilution method; how it was run: as §1
Pseudomonas aeruginosa [3] = test: Antimicrobial activity against piperacillin-tazobactam resistant Pseudomonas aeruginosa isolates by broth microdilution method; how it was run: as §1
Pseudomonas aeruginosa [4] = test: Antimicrobial activity against multidrug resistant Pseudomonas aeruginosa isolates by broth microdilution method; how it was run: as §1
Pseudomonas aeruginosa [5] = test: Antimicrobial activity against Ceftazidime resistant Pseudomonas aeruginosa isolates by broth microdilution method; how it was run: as §1
Pseudomonas aeruginosa [6] = test: Antimicrobial activity against tobramycin resistant Pseudomonas aeruginosa isolates by broth microdilution method; how it was run: as §1

What does the source list for CO/N=C(\C(=O)N[C@@H]1C(=O)N2C(C(=O)[O-])=C(C[N+]3(C)CCCC3)CS[C@H]12)c1csc(N)n1 [CEFEPIME]?
MIC50 (Pseudomonas aeruginosa [1]): 8 µg/mL (≈ 16.6 µM); MIC90 (Pseudomonas aeruginosa [1]): 32 µg/mL (≈ 66.6 µM); MIC50 (Pseudomonas aeruginosa [2]): 16 µg/mL (≈ 33.3 µM); MIC90 (Pseudomonas aeruginosa [2]): 64 µg/mL (≈ 133 µM); MIC50 (Pseudomonas aeruginosa [3]): 16 µg/mL; MIC90 (Pseudomonas aeruginosa [3]): 32 µg/mL; MIC50 (Pseudomonas aeruginosa [4]): 16 µg/mL (≈ 33.3 µM); MIC90 (Pseudomonas aeruginosa [4]): 64 µg/mL (≈ 133 µM); MIC50 (Pseudomonas aeruginosa [5]): 256 µg/mL (≈ 533 µM); MIC90 (Pseudomonas aeruginosa [5]): 256 µg/mL (≈ 533 µM)

Which results are given for CC(C)(O/N=C(\C(=O)N[C@@H]1C(=O)N2C(C(=O)[O-])=C(C[n+]3ccccc3)CS[C@H]12)c1csc(N)n1)C(=O)O [CEFTAZIDIME]?
MIC50 (Pseudomonas aeruginosa [1]): 16 µg/mL (≈ 29.3 µM); MIC90 (Pseudomonas aeruginosa [1]): 128 µg/mL (≈ 234 µM); MIC50 (Pseudomonas aeruginosa [2]): 16 µg/mL (≈ 29.3 µM); MIC90 (Pseudomonas aeruginosa [2]): 128 µg/mL (≈ 234 µM); MIC50 (Pseudomonas aeruginosa [3]): 32 µg/mL; MIC90 (Pseudomonas aeruginosa [3]): 128 µg/mL; MIC50 (Pseudomonas aeruginosa [4]): 64 µg/mL (≈ 117 µM); MIC90 (Pseudomonas aeruginosa [4]): 256 µg/mL (≈ 468 µM); MIC50 (Pseudomonas aeruginosa [5]): 16 µg/mL (≈ 29.3 µM); MIC90 (Pseudomonas aeruginosa [5]): 64 µg/mL (≈ 117 µM)

For Cn1c(N)c(NC(=O)NCCN)c[n+]1CC1=C(C(=O)O)N2C(=O)[C@@H](NC(=O)/C(=N\OC(C)(C)C(=O)[O-])c3nsc(N)n3)[C@H]2SC1 [CEFTOLOZANE], which MIC50 (Pseudomonas aeruginosa [1]) is on record?
Its MIC50 is 2 µg/mL (≈ 3 µM).

What about the MIC90 (Pseudomonas aeruginosa [1]) of the same compound?
Its MIC90 is 8 µg/mL (≈ 12 µM).

What about the MIC50 (Pseudomonas aeruginosa [2]) of the same compound?
The MIC50 was 2 µg/mL (≈ 3 µM).

And the MIC90 (Pseudomonas aeruginosa [2])?
The MIC90 was 2 µg/mL (≈ 3 µM).

What about the MIC50 (Pseudomonas aeruginosa [3]) of the same compound?
The MIC50 was 2 µg/mL.

And the MIC90 (Pseudomonas aeruginosa [3])?
Its MIC90 is 8 µg/mL.

And the MIC50 (Pseudomonas aeruginosa [4])?
Its MIC50 is 2 µg/mL (≈ 3 µM).

What about the MIC90 (Pseudomonas aeruginosa [4]) of the same compound?
The MIC90 was greater than 64 µg/mL.

What about the MIC50 (Pseudomonas aeruginosa [5]) of the same compound?
Its MIC50 is 4 µg/mL (≈ 6 µM).

What about the MIC90 (Pseudomonas aeruginosa [5]) of the same compound?
The MIC90 was 16 µg/mL (≈ 24 µM).

And the MIC50 (Pseudomonas aeruginosa [6])?
Its MIC50 is 2 µg/mL (≈ 3 µM).

And the MIC90 (Pseudomonas aeruginosa [6])?
The MIC90 was 64 µg/mL (≈ 96 µM).

For O=C(O)c1cn(C2CC2)c2cc(N3CCNCC3)c(F)cc2c1=O [CIPROFLOXACIN], which MIC50 (Pseudomonas aeruginosa [1]) is on record?
The MIC50 was 8 µg/mL (≈ 24.1 µM).

And the MIC90 (Pseudomonas aeruginosa [1])?
Its MIC90 is 64 µg/mL (≈ 193 µM).

What about the MIC50 (Pseudomonas aeruginosa [3]) of the same compound?
The MIC50 was 1 µg/mL.

And the MIC90 (Pseudomonas aeruginosa [3])?
Its MIC90 is 32 µg/mL.

And the MIC50 (Pseudomonas aeruginosa [4])?
The MIC50 was 32 µg/mL (≈ 96.6 µM).

And the MIC90 (Pseudomonas aeruginosa [4])?
Its MIC90 is 64 µg/mL (≈ 193 µM).

And the MIC50 (Pseudomonas aeruginosa [5])?
Its MIC50 is 2 µg/mL (≈ 6.04 µM).

What about the MIC90 (Pseudomonas aeruginosa [5]) of the same compound?
The MIC90 was 32 µg/mL (≈ 96.6 µM).

And the MIC50 (Pseudomonas aeruginosa [6])?
The MIC50 was 32 µg/mL (≈ 96.6 µM).

And the MIC90 (Pseudomonas aeruginosa [6])?
Its MIC90 is 128 µg/mL (≈ 386 µM).

C[C@@H](O)[C@H]1C(=O)N2C(C(=O)O)=C(SCCNC=N)C[C@H]12 [IMIPENEM ANHYDROUS] was tested. Which MIC (Pseudomonas aeruginosa [1]) did it give?
Its MIC is 16 µg/mL (≈ 53.4 µM).

What about the MIC50 (Pseudomonas aeruginosa [1]) of the same compound?
The MIC50 was 16 µg/mL (≈ 53.4 µM).

What about the MIC90 (Pseudomonas aeruginosa [1]) of the same compound?
The MIC90 was 32 µg/mL (≈ 107 µM).

And the MIC50 (Pseudomonas aeruginosa [2])?
The MIC50 was 8 µg/mL (≈ 26.7 µM).

And the MIC90 (Pseudomonas aeruginosa [2])?
The MIC90 was 32 µg/mL (≈ 107 µM).

What about the MIC50 (Pseudomonas aeruginosa [3]) of the same compound?
The MIC50 was 64 µg/mL.

What about the MIC90 (Pseudomonas aeruginosa [3]) of the same compound?
Its MIC90 is 256 µg/mL.

What about the MIC50 (Pseudomonas aeruginosa [4]) of the same compound?
The MIC50 was 16 µg/mL (≈ 53.4 µM).

What about the MIC90 (Pseudomonas aeruginosa [4]) of the same compound?
Its MIC90 is 128 µg/mL (≈ 428 µM).

And the MIC50 (Pseudomonas aeruginosa [5])?
The MIC50 was 64 µg/mL (≈ 214 µM).

What about the MIC90 (Pseudomonas aeruginosa [5]) of the same compound?
Its MIC90 is 256 µg/mL (≈ 855 µM).

And the MIC50 (Pseudomonas aeruginosa [6])?
Its MIC50 is 128 µg/mL (≈ 428 µM).

And the MIC90 (Pseudomonas aeruginosa [6])?
The MIC90 was 256 µg/mL (≈ 855 µM).

What does the source list for C[C@H]1COc2c(N3CCN(C)CC3)c(F)cc3c(=O)c(C(=O)O)cn1c23.C[C@H]1COc2c(N3CCN(C)CC3)c(F)cc3c(=O)c(C(=O)O)cn1c23.O [LEVOFLOXACIN]?
MIC50 (Pseudomonas aeruginosa [1]): 16 µg/mL; MIC90 (Pseudomonas aeruginosa [1]): 64 µg/mL; MIC50 (Pseudomonas aeruginosa [2]): 8 µg/mL; MIC90 (Pseudomonas aeruginosa [2]): 64 µg/mL; MIC50 (Pseudomonas aeruginosa [3]): 4 µg/mL; MIC90 (Pseudomonas aeruginosa [3]): 64 µg/mL; MIC50 (Pseudomonas aeruginosa [4]): 32 µg/mL; MIC90 (Pseudomonas aeruginosa [4]): 128 µg/mL; MIC50 (Pseudomonas aeruginosa [5]): 4 µg/mL; MIC90 (Pseudomonas aeruginosa [5]): 64 µg/mL; MIC50 (Pseudomonas aeruginosa [6]): 32 µg/mL; MIC90 (Pseudomonas aeruginosa [6]): 128 µg/mL

What does the source list for C[C@@H](O)[C@H]1C(=O)N2C(C(=O)O)=C(S[C@@H]3CN[C@H](C(=O)N(C)C)C3)[C@H](C)[C@H]12 [MEROPENEM]?
MIC50 (Pseudomonas aeruginosa [1]): 16 µg/mL (≈ 41.7 µM); MIC90 (Pseudomonas aeruginosa [1]): 32 µg/mL (≈ 83.4 µM); MIC50 (Pseudomonas aeruginosa [2]): 8 µg/mL (≈ 20.9 µM); MIC90 (Pseudomonas aeruginosa [2]): 32 µg/mL (≈ 83.4 µM); MIC50 (Pseudomonas aeruginosa [3]): 2 µg/mL; MIC90 (Pseudomonas aeruginosa [3]): 32 µg/mL; MIC50 (Pseudomonas aeruginosa [4]): 16 µg/mL (≈ 41.7 µM); MIC90 (Pseudomonas aeruginosa [4]): 128 µg/mL (≈ 334 µM); MIC50 (Pseudomonas aeruginosa [5]): 4 µg/mL (≈ 10.4 µM); MIC90 (Pseudomonas aeruginosa [5]): 32 µg/mL (≈ 83.4 µM); MIC50 (Pseudomonas aeruginosa [6]): 16 µg/mL (≈ 41.7 µM); MIC90 (Pseudomonas aeruginosa [6]): 128 µg/mL (≈ 334 µM)

How did the MIC50 (Pseudomonas aeruginosa [1]) turn out when NC[C@H]1O[C@H](O[C@H]2[C@H](O)[C@@H](O[C@H]3O[C@H](CO)[C@@H](O)[C@H](N)[C@H]3O)[C@H](N)C[C@@H]2N)[C@H](N)C[C@@H]1O [TOBRAMYCIN] was run?
Its MIC50 is 1 µg/mL (≈ 2.14 µM).

And the MIC90 (Pseudomonas aeruginosa [1])?
Its MIC90 is 64 µg/mL (≈ 137 µM).

And the MIC50 (Pseudomonas aeruginosa [2])?
The MIC50 was 2 µg/mL (≈ 4.28 µM).

What about the MIC90 (Pseudomonas aeruginosa [2]) of the same compound?
Its MIC90 is 128 µg/mL (≈ 274 µM).

And the MIC50 (Pseudomonas aeruginosa [3])?
Its MIC50 is 1 µg/mL.

And the MIC90 (Pseudomonas aeruginosa [3])?
The MIC90 was 4 µg/mL.

What about the MIC50 (Pseudomonas aeruginosa [4]) of the same compound?
Its MIC50 is 128 µg/mL (≈ 274 µM).

What about the MIC90 (Pseudomonas aeruginosa [4]) of the same compound?
The MIC90 was 256 µg/mL (≈ 548 µM).

What about the MIC50 (Pseudomonas aeruginosa [5]) of the same compound?
Its MIC50 is 1 µg/mL (≈ 2.14 µM).

And the MIC90 (Pseudomonas aeruginosa [5])?
Its MIC90 is 4 µg/mL (≈ 8.56 µM).

What about the MIC50 (Pseudomonas aeruginosa [6]) of the same compound?
Its MIC50 is 32 µg/mL (≈ 68.4 µM).

What about the MIC90 (Pseudomonas aeruginosa [6]) of the same compound?
The MIC90 was 128 µg/mL (≈ 274 µM).
